Measurements published in ChEMBL document CHEMBL4145595, “Discovery of MK-8282 as a Potent G-Protein-Coupled Receptor 119 Agonist for the Treatment of Type 2 Diabetes” (ACS Med Chem Lett, 2018).
Calls of active or inactive are those of the source. The calls are words filed in the database; no cut-off is given here.

Tests used:
Mus musculus [1] = assay: Antidiabetic activity in C57Bl/6NCrl mouse assessed as increase in plasma GLP1 (7 to 36) amide levels at 1 mg/kg, po administered via gavage pretreated followed by glucose-challenge measured after 10 mins in presence of sitagliptin; assay type: functional, organism-based
Mus musculus [2] = assay: Antidiabetic activity in C57Bl/6NCrl mouse assessed as reduction in glucose excursion administered via oral gavage pretreated for 30 mins followed by glucose-challenge measured 60 mins post dose by OGTT; assay type: functional, organism-based
Method in brief: (§1)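 Lean C57Bl/6 mice got oral vehicle or drug 30 min before the glucose challenge. Blood glucose was monitored for 60 min after oral administration and expressed as area under the curve (glucose excursion). Doses ranged from 0.03 to 30 mpk.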

Mus musculus [3] = assay: Glucose lowering effect in po dosed GPR119 deficient mouse assessed as reduction in glucose level by OGTT; assay type: functional, organism-based
[4] = AUC in monkey at 3 mg/kg, po; assay type: ADME, organism-based, Macaca mulatta; details: rhesus monkey, in vivo
Method in brief: (§2)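 Monkey PK used 1 mpk IV and 3 mpk PO. Readouts were plasma clearance (mL/min/kg), Vdss (L/kg), t½ (h), oral AUC (µM·h) and bioavailability F (%).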

[5] = Plasma clearance in monkey at 1 mg/kg, iv or 3 mg/kg, po; assay type: ADME, organism-based, Macaca mulatta; details: rhesus monkey; method in brief: as §2
[6] = Volume of distribution at steady state in monkey at 1 mg/kg, iv or 3 mg/kg, po; assay type: ADME, organism-based, Macaca mulatta; details: rhesus monkey, in vivo, read-out: Vdss; method in brief: as §2
Mus musculus [7] = assay: Antidiabetic activity in C57Bl/6NCrl mouse assessed as maximum plasma concentration required for reduction in glucose excursion at 0.3 mg/kg, po administered via gavage pretreated for 30 mins followed by glucose-challenge measured 60 mins post dose by OGTT; assay type: functional, organism-based; parameters: dose 0.3 mg/kg
Method in brief: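 Lean C57Bl/6 mice were dosed orally 30 min before the glucose challenge (oGTT, glucose followed for 60 min). Plasma Cmax was taken at t = 1 h after the 0.3 mPk dose.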

[8] = AUC in dog at 10 mg/kg, po; details: in vivo
[9] = Plasma clearance in dog at 1 mg/kg, iv or 10 mg/kg, po
Mus musculus [10] = assay: Antidiabetic activity in C57Bl/6NCrl mouse assessed as reduction in glucose excursion at 1 to 30 mg/kg, po administered via gavage pretreated for 30 mins followed by glucose-challenge measured 60 mins post dose by OGTT relative to control; assay type: functional; parameters: scale not given: the % may be the effect or the level left; method in brief: as §1
Mus musculus [11] = assay: Antidiabetic activity in C57Bl/6NCrl mouse assessed as reduction in glucose excursion at 0.03 mg/kg, po administered via gavage pretreated for 30 mins followed by glucose-challenge measured 60 mins post dose by OGTT relative to control; assay type: functional; parameters: scale not given: the % may be the effect or the level left; method in brief: as §1
[12] = Volume of distribution at steady state in dog at 1 mg/kg, iv or 10 mg/kg, po; details: in vivo, read-out: Vdss
Mus musculus [13] = assay: Antidiabetic activity in diet-induced obese mouse assessed as reduction in glucose excursion at 1 to 3 mg/kg, po by OGTT; assay type: functional, organism-based
[14] = Oral bioavailability in monkey at 3 mg/kg; assay type: ADME, organism-based, Macaca mulatta; details: rhesus monkey, in vivo; method in brief: as §2
Rattus norvegicus [15] = assay: Antidiabetic activity in Sprague-Dawley rat assessed as reduction in glucose excursion at 3 mg/kg, po pretreated followed by glucose challenge measured after 10 to 30 mins by OGTT; assay type: functional, organism-based
Method in brief: (§3)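 Sprague-Dawley rats underwent an oral glucose tolerance test with glucose excursion measured. Sitagliptin was dosed at 1 mpk and agonist at 3 mpk, alone or co-administered.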

Mus musculus [16] = assay: Antidiabetic activity in C57Bl/6NCrl mouse assessed as reduction in glucose excursion at 0.1 mg/kg, po administered via gavage pretreated for 30 mins followed by glucose-challenge measured 60 mins post dose by OGTT relative to control; assay type: functional; parameters: scale not given: the % may be the effect or the level left; method in brief: as §1
Mus musculus [17] = assay: Glucose lowering effect in C57Bl/6NCrl mouse assessed as reduction in glucose level at 3 mg/kg, po administered via gavage pretreated for 30 mins followed by glucose-challenge measured after 20 mins by OGTT relative to control; assay type: functional; parameters: scale not given: the % may be the effect or the level left
Method in brief: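 Overnight-fasted mice got compound or vehicle orally at 3 to 10 mg/kg. Glucose (3 g/kg po) was given 30 min post-dose. Blood glucose was read by hand-held glucometer before dosing, before glucose and 20 min after glucose. Glucose lowering (%) = [(1 − 20 min glucose of treated / 20 min glucose of vehicle) × 100].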

[18] = Volume of distribution at steady state in rat at 1 mg/kg, iv or 30 mg/kg, po; details: in vivo, read-out: Vdss
Mus musculus [19] = assay: Antidiabetic activity in lepr db/db mouse assessed as reduction in glucose excursion at 10 mg/kg, po by OGTT; assay type: functional, organism-based
Rattus norvegicus [20] = assay: AUC in rat at 30 mg/kg, po; details: in vivo
Mus musculus [21] = assay: Antidiabetic activity in C57Bl/6NCrl mouse assessed as reduction in glucose excursion at 1 mg/kg, po administered via gavage pretreated for 30 mins followed by glucose-challenge measured 60 mins post dose by OGTT relative to control; assay type: functional; parameters: scale not given: the % may be the effect or the level left; method in brief: as §1
Rattus norvegicus [22] = assay: Oral bioavailability in rat at 30 mg/kg; details: in vivo
[23] = Protein binding in rat assessed as unbound fraction at 10 uM; assay type: ADME, cell-free; details: plasma
Mus musculus [24] = assay: Antidiabetic activity in C57Bl/6NCrl mouse assessed as increase in plasma GLP1 (7 to 36) amide levels at 1 mg/kg, po administered via gavage pretreated followed by glucose-challenge measured after 10 mins; assay type: functional, organism-based
Rattus norvegicus [25] = assay: Antidiabetic activity in Sprague-Dawley rat assessed as reduction in glucose excursion at 3 mg/kg, po pretreated followed by glucose challenge measured after 10 to 30 mins in presence of sitagliptin by OGTT; assay type: functional, organism-based; method in brief: as §3
[26] = Half life in monkey at 1 mg/kg, iv or 3 mg/kg, po; assay type: ADME, organism-based, Macaca mulatta; details: rhesus monkey, in vivo; method in brief: as §2
[27] = biological target: T1, Glucose-dependent insulinotropic receptor (Mus musculus, UniProt Q7TQP3); assay: (§4) Agonist activity at mouse GPR119 assessed as increase in cAMP level; assay type: functional
T1 sequence (Q7TQP3 whole entry): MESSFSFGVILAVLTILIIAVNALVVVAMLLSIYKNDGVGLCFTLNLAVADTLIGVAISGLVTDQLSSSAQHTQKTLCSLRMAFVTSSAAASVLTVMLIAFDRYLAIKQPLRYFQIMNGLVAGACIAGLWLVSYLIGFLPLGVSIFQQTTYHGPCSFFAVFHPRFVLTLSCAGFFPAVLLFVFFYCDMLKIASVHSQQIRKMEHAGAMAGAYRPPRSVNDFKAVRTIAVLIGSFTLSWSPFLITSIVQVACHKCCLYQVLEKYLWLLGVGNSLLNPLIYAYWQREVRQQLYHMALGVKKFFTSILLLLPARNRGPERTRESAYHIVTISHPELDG

[28] = biological target: T2, Glucose-dependent insulinotropic receptor (Mus musculus) (UniProt Q7TQP3); assay: as §4; assay type: functional
T2 sequence (whole entry): T1 sequence (Q7TQP3 whole entry)

[29] = biological target: T3, Glucose-dependent insulinotropic receptor (Homo sapiens, UniProt Q8TDV5); assay: (§5) Agonist activity at human GPR119 expressed in HEK293 cells assessed as increase in cAMP level after 30 mins by LANCE assay; assay type: functional, cell-based
T3 sequence (Q8TDV5 whole entry): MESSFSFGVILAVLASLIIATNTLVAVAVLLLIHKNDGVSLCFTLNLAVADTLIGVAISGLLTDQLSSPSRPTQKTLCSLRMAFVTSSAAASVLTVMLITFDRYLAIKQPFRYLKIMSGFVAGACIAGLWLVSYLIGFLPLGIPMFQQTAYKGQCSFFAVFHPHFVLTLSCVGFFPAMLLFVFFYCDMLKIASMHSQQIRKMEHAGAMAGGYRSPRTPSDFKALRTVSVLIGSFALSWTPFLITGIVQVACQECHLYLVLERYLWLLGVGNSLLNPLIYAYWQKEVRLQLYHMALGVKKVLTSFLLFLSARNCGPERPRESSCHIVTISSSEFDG

[30] = biological target: T4, Glucose-dependent insulinotropic receptor (Homo sapiens) (UniProt Q8TDV5); assay: as §5; assay type: functional, cell-based
T4 sequence (whole entry): T3 sequence (Q8TDV5 whole entry)

Mus musculus [31] = assay: Antidiabetic activity in C57Bl/6NCrl mouse assessed as reduction in glucose excursion at 0.3 mg/kg, po administered via gavage pretreated for 30 mins followed by glucose-challenge measured 60 mins post dose by OGTT relative to control; assay type: functional; parameters: scale not given: the % may be the effect or the level left; method in brief: as §1
[32] = Half life in dog at 1 mg/kg, iv or 10 mg/kg, po; details: in vivo
[33] = Half life in rat at 1 mg/kg, iv or 30 mg/kg, po; details: in vivo

CC1(OC(=O)N2C[C@H]3COC[C@@H](C2)[C@@H]3Oc2ncnc(Nc3ccc(C#N)cc3Cl)c2F)CC1
Activity (Mus musculus [1]): Active
Activity (Mus musculus [2]): Dose-dependent effect
Activity (Mus musculus [3]): inactive
AUC [4]: 13 µM·h
clearance [5]: 3.1 mL/min/kg
Vd [6]: 2.6 L/kg
Cmax (Mus musculus [7]): 60 nM
AUC [8]: 131 µM·h
clearance [9]: 0.77 mL/min/kg
Activity (Mus musculus [10]): 50%
Activity (Mus musculus [11]): 21%
Vd [12]: 4.4 L/kg
Activity (Mus musculus [13]): Active
bioavailability [14]: 38%
Activity (Rattus norvegicus [15]): Active
Activity (Mus musculus [16]): 23%
Activity (Mus musculus [17]): 29%
Vd [18]: 5.8 L/kg
Activity (Mus musculus [19]): Active
AUC (Rattus norvegicus [20]): 63 µM·h
Activity (Mus musculus [21]): 49%
F (Rattus norvegicus [22]): 35%
Fu [23]: 1%
Activity (Mus musculus [24]): Active
Activity (Rattus norvegicus [25]): Active
half-life [26]: 12 h
EC50 [27]: 58 nM
%max [28]: 99%
EC50 [29]: 10 nM
%max [30]: 92%
Activity (Mus musculus [31]): 46%
half-life [32]: 70 h
half-life [33]: 8.8 h
